Laboratory results: ChEMBL document CHEMBL1136923, “Highly potent, orally available anti-inflammatory broad-spectrum chemokine inhibitors” (J Med Chem, 2009)

Experiments:
[1] = biological target: C-C chemokine receptor type 2 (Homo sapiens) (UniProt P41597); assay: Antagonist activity at CCR2 in human THP1 cells assessed as inhibition of CCL2-induced chemotaxis after 2 hrs by microtiter format trans-well migration assay; format: functional, cell-based; conditions: THP-1
Method in brief: (§1)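 Microtiter trans-well migration assay in Gey's balanced salt solution with 1 mg/mL endotoxin-free BSA, no fetal calf serum. Migration ran 2 h at 37 °C. Compounds dissolved in DMSO and added to both top and bottom compartments, final DMSO 1%.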

[2] = biological target: C-C chemokine receptor type 2 (Homo sapiens) (UniProt P41597); assay: Antagonist activity at CCR2 in human THP1 cells assessed as inhibition of CCL2-induced chemotaxis at 1000 nM after 2 hrs by microtiter format trans-well migration assay; format: functional, cell-based; conditions: THP-1; method in brief: as §1
[3] = biological target: C-C chemokine receptor type 2 (Homo sapiens) (UniProt P41597); assay: Antagonist activity at CCR2 in human THP1 cells assessed as inhibition of CCL2-induced chemotaxis at 100 nM after 2 hrs by microtiter format trans-well migration assay; format: functional, cell-based; conditions: THP-1; method in brief: as §1
[4] = biological target: C-C chemokine receptor type 2 (Homo sapiens) (UniProt P41597); assay: Antagonist activity at CCR2 in human THP1 cells assessed as inhibition of CCL2-induced chemotaxis at 10 nM after 2 hrs by microtiter format trans-well migration assay; format: functional, cell-based; conditions: THP-1; method in brief: as §1
[5] = biological target: C-C chemokine receptor type 2 (Homo sapiens) (UniProt P41597); assay: Antagonist activity at CCR2 in human THP1 cells assessed as inhibition of CCL2-induced chemotaxis at 1 nM after 2 hrs by microtiter format trans-well migration assay; format: functional, cell-based; conditions: THP-1; method in brief: as §1
[6] = biological target: C-C chemokine receptor type 2 (Homo sapiens) (UniProt P41597); assay: Antagonist activity at CCR2 in human THP1 cells assessed as inhibition of CCL2-induced chemotaxis at 0.1 nM after 2 hrs by microtiter format trans-well migration assay; format: functional, cell-based; conditions: THP-1; method in brief: as §1
Mus musculus [7] = assay: Antiinflammatory activity in sc dosed mouse assessed as inhibition of LPS-induced TNFalpha upregulation measured 2 hrs after LPS challenge; format: functional
Mus musculus [8] = assay: Antiinflammatory activity in sc dosed mouse assessed as inhibition of LPS-induced TNFalpha upregulation measured 2 hrs after LPS challenge relative to control; format: functional
Method in brief: (§2)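 Murine sublethal LPS endotoxemia screen. LPS is injected intraperitoneally and serum TNF-α is measured 2 h later as the end point. Compound is given subcutaneously or orally in a vehicle of 0.6% DMSO plus 1% carboxymethylcellulose (final concentrations) in sterile water. Values are % relative to control.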

Mus musculus [9] = assay: Antiinflammatory activity in po dosed mouse assessed as inhibition of LPS-induced TNFalpha upregulation measured 2 hrs after LPS challenge; format: functional
Mus musculus [10] = assay: Antiinflammatory activity in po dosed mouse assessed as inhibition of LPS-induced TNFalpha upregulation measured 2 hrs after LPS challenge relative to control; format: functional; method in brief: as §2
Mus musculus [11] = assay: Antiinflammatory activity in mouse assessed as inhibition of LPS-induced TNFalpha upregulation at 0.0016 ug, sc measured 2 hrs after LPS challenge; format: functional
Method in brief: (§3)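 Murine sublethal endotoxemia: LPS given intraperitoneally, with serum TNF-α measured 2 h after the LPS injection as the end point. Compound was given subcutaneously or orally. Vehicle was 0.6% DMSO and 1% carboxymethylcellulose (final concentrations) in sterile water. Effect is reported as % relative to control.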

Mus musculus [12] = assay: Antiinflammatory activity in mouse assessed as inhibition of LPS-induced TNFalpha upregulation at 0.0066 ug, sc measured 2 hrs after LPS challenge; format: functional; method in brief: as §3
Mus musculus [13] = assay: Antiinflammatory activity in mouse assessed as inhibition of LPS-induced TNFalpha upregulation at 0.016 ug, sc measured 2 hrs after LPS challenge; format: functional; method in brief: as §3
Mus musculus [14] = assay: Antiinflammatory activity in mouse assessed as inhibition of LPS-induced TNFalpha upregulation at 0.00016 mg, sc measured 2 hrs after LPS challenge; format: functional
Method in brief: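 Murine sublethal endotoxemia: LPS given intraperitoneally, serum TNF-α measured 2 h after LPS injection. Compound vehicle 0.6% DMSO plus 1% carboxymethylcellulose (final concentrations) in sterile water.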

Mus musculus [15] = assay: Antiinflammatory activity in mouse assessed as inhibition of LPS-induced TNFalpha upregulation at 0.0016 mg, sc measured 2 hrs after LPS challenge; format: functional; method in brief: as §3
Mus musculus [16] = assay: Antiinflammatory activity in mouse assessed as inhibition of LPS-induced TNFalpha upregulation at 0.016 mg, sc measured 2 hrs after LPS challenge; format: functional; method in brief: as §3
Mus musculus [17] = assay: Antiinflammatory activity in mouse assessed as inhibition of LPS-induced TNFalpha upregulation at 540 pg, po measured 2 hrs after LPS challenge; format: functional; method in brief: as §2
Mus musculus [18] = assay: Antiinflammatory activity in mouse assessed as inhibition of LPS-induced TNFalpha upregulation at 0.0027 ug, po measured 2 hrs after LPS challenge; format: functional; method in brief: as §3
Mus musculus [19] = assay: Antiinflammatory activity in mouse assessed as inhibition of LPS-induced TNFalpha upregulation at 0.0186 ug, po measured 2 hrs after LPS challenge; format: functional; method in brief: as §3
Mus musculus [20] = assay: Antiinflammatory activity in mouse assessed as inhibition of LPS-induced TNFalpha upregulation at 0.068 ug, po measured 2 hrs after LPS challenge; format: functional; method in brief: as §3
Mus musculus [21] = assay: Antiinflammatory activity in mouse assessed as inhibition of LPS-induced TNFalpha upregulation at 0.75 ug, po measured 2 hrs after LPS challenge; format: functional; method in brief: as §3
Mus musculus [22] = assay: Antiinflammatory activity in mouse assessed as inhibition of LPS-induced TNFalpha upregulation at 0.0186 mg, po measured 2 hrs after LPS challenge; format: functional; method in brief: as §3
[23] = Half life in Sprague-Dawley rat at 1 mg/kg, iv administered as single dose; format: ADME, organism-based; set-up: dose 1 mg/kg, route intravenous; conditions: in vivo
Method in brief: (§4)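 Male Sprague-Dawley rats, three per compound, receive a single intravenous dose in 5% DMSO in 0.9% saline. Food and water are given ad libitum. Plasma is taken at 5, 15, 30, 60, 120, 180, 240 and 480 min. Drug is measured by LC/MS/MS after extraction with 0.1% formic acid in acetonitrile. The curve is back-extrapolated to time zero assuming an initial volume of 0.26 L/kg.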

[24] = Clearance in Sprague-Dawley rat at 1 mg/kg, iv administered as single dose; format: ADME, organism-based; set-up: dose 1 mg/kg, route intravenous; conditions: in vivo; method in brief: as §4
[25] = Volume of distribution at steady state in Sprague-Dawley rat at 1 mg/kg, iv administered as single dose; format: ADME, organism-based; set-up: dose 1 mg/kg, route intravenous; conditions: in vivo, read-out: Vdss; method in brief: as §4
[26] = AUC (0 to t) in Sprague-Dawley rat at 1 mg/kg, iv administered as single dose; format: ADME, organism-based, Plasma; set-up: dose 1 mg/kg, route intravenous; conditions: Sprague-Dawley, plasma
Method in brief: (§5)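 Male Sprague-Dawley rats, three per compound per route, single dose. IV vehicle 5% DMSO in 0.9% saline; oral gavage vehicle 1% carboxymethylcellulose in 0.9% saline; fed ad libitum. Plasma taken 5–480 min post-dose, extracted with 0.1% formic acid in acetonitrile, quantified by LC/MS/MS (positive mode). AUC(0–t) by linear/log trapezoidal rule; IV curve back-extrapolated assuming initial volume 0.26 L/kg.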

[27] = Fractional bioavailability in Sprague-Dawley rat at 3 mg/kg, po administered as single dose; format: ADME, organism-based; conditions: in vivo
Method in brief: (§6)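 Male Sprague-Dawley rats, three per compound, receive a single oral dose by gavage in 1% carboxymethylcellulose in 0.9% saline, with food and water ad libitum. Plasma is sampled from 5 to 480 min and drug is quantified by positive-mode LC/MS/MS after acetonitrile/formic acid extraction. The lower limit of quantitation is about 2 ng/mL. Exposure is AUC(0→t) by the linear/log trapezoidal rule, and F is oral fractional bioavailability.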

[28] = Cmax in Sprague-Dawley rat at 3 mg/kg, po administered as single dose; format: ADME, organism-based; set-up: dose 3 mg/kg, route oral; conditions: in vivo; method in brief: as §6
[29] = AUC (0 to t) in Sprague-Dawley rat at 3 mg/kg, po administered as single dose; format: ADME, organism-based; set-up: dose 3 mg/kg, route oral; conditions: plasma; method in brief: as §5
Rattus norvegicus = assay: Plasma concentration in Sprague-Dawley rat at 3 mg/kg, po administered as single dose; format: ADME, organism-based; set-up: dose 3 mg/kg, route oral; conditions: in vivo; method in brief: as §6

Sequence of C-C chemokine receptor type 2 (Homo sapiens) (P41597 whole entry, looked up): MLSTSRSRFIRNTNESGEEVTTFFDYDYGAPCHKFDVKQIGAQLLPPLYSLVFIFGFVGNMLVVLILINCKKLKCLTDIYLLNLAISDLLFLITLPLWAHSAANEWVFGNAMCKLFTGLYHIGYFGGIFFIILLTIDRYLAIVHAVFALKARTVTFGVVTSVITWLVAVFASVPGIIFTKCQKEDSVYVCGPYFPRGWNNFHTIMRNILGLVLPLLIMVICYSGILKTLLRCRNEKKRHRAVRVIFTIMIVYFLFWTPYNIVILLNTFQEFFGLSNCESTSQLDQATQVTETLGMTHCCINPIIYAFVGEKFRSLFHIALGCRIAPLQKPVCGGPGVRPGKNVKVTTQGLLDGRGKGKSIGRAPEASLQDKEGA

For CCCCCCCCCC(C)(C)CC(=O)N[C@H]1CCCCNC1=O, which ED50 [1] is on record?
Its ED50 is 4 nM.

For CCC(C)(C)C(=O)N[C@H]1CCCCNC1=O, which ED50 [1] is on record?
The ED50 was 0.07 nM.

For CC1(C(=O)N[C@H]2CCCCNC2=O)CCCCC1, which ED50 [1] is on record?
The ED50 was 0.09 nM.

And the inhibition [2]?
The inhibition was 100%.

What about the inhibition [3] of the same molecule?
The inhibition was 99%.

What about the inhibition [4] of the same molecule?
The inhibition was 100%.

What about the inhibition [5] of the same molecule?
Its inhibition is 98%.

And the inhibition [6]?
Its inhibition is 38%.

And the ED50 (Mus musculus [7])?
Its ED50 is 0.33 µg/kg.

And the “inhibition (INH)” value (Mus musculus [8])?
Its value is 90%.

And the ED50 (Mus musculus [9])?
The ED50 was 0.33 µg/kg.

What about the “inhibition (INH)” value (Mus musculus [10]) of the same molecule?
The value was 90%.

And the “inhibition (INH)” value (Mus musculus [11])?
The value was 11%.

And the “inhibition (INH)” value (Mus musculus [12])?
Its value is 52%.

And the “inhibition (INH)” value (Mus musculus [13])?
Its value is 71%.

What about the “inhibition (INH)” value (Mus musculus [14]) of the same molecule?
Its value is 74%.

What about the “inhibition (INH)” value (Mus musculus [15]) of the same molecule?
Its value is 73%.

What about the “inhibition (INH)” value (Mus musculus [16]) of the same molecule?
Its value is 88%.

And the “inhibition (INH)” value (Mus musculus [17])?
The value was -1%.

What about the “inhibition (INH)” value (Mus musculus [18]) of the same molecule?
Its value is 14%.

And the “inhibition (INH)” value (Mus musculus [19])?
The value was 64%.

What about the “inhibition (INH)” value (Mus musculus [20]) of the same molecule?
The value was 64%.

What about the “inhibition (INH)” value (Mus musculus [21]) of the same molecule?
Its value is 70%.

And the “inhibition (INH)” value (Mus musculus [22])?
The value was 90%.

And the half-life [23]?
Its half-life is 11 min.

What about the clearance [24] of the same molecule?
The clearance was 55 mL/min/kg.

And the Vd [25]?
The Vd was 0.6 L/kg.

What about the AUC(0-t) [26] of the same molecule?
Its AUC(0-t) is 48.3 ng·h/mL.

And the bioavailability [27]?
Its bioavailability is 5%.

And the Cmax [28]?
The Cmax was 3 ng/mL.

What about the AUC(0-t) [29] of the same molecule?
The AUC(0-t) was 7.17 ng·h/mL.

And the Cp (Rattus norvegicus)?
Its Cp is less than 2 ng/mL.

With O=C(N[C@H]1CCCCNC1=O)C1CCCCC1 as the molecule, how does the ED50 [1] read?
The ED50 was 0.5 nM.

With CC(C)=CCC(C)(C)C(=O)N[C@H]1CCCCNC1=O as the molecule, how does the ED50 [1] read?
Its ED50 is 0.2 nM.

For CCCCCCCCCCCC(=O)N[C@H]1CCCCNC1=O, which ED50 [1] is on record?
Its ED50 is 15 nM.

With CCCCCCCCCCC(C)C(=O)N[C@H]1CCCCNC1=O (mixture of isomers; form 2) as the molecule, how does the ED50 [1] read?
The ED50 was 3 nM.

Which ED50 [1] does the source give for CC(CCl)(CCl)C(=O)N[C@H]1CCCCNC1=O here?
Its ED50 is 9 nM.

With CCCCCCCCC/C=C(\C)C(=O)N[C@H]1CCCCNC1=O as the molecule, how does the ED50 [1] read?
The ED50 was 10 nM.

For O=C(N[C@H]1CCCCNC1=O)C1=CCCCC1, which ED50 [1] is on record?
The ED50 was 0.8 nM.
